Reference: ChEMBL document CHEMBL5303300, “EUbOPEN Chemogenomics Library - Multiplex” (2023)
Where “and” joins values, the source holds several entries; their conditions need not be identical. Identical values can stand only once.

Legend:
Assay type in all cases: toxicity, cell-based
Fibroblast = test: Multiplex assay against human fibroblast; settings: number of replicates 2
How it was run: (§1)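 Live cells were stained at seeding with Hoechst33342, BioTracker Green Microtubule Cytoskeleton Dye, MitoTracker Red and Annexin V Alexa Fluor 680. Following compound addition, they were imaged on a CQ1 microscope at 37°C and 5% CO2 and gated by CellPathfinder machine learning into Hoechst high-intensity objects or normal cells, with normal cells split into healthy, pyknosed or fragmented nuclei and pyknosed cells into mitotic or apoptotic. Tubulin, mitochondrial-mass and membrane-permeability phenotypes are per cents of healthy-nucleus cells.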

HEK-293T = test: Multiplex assay against HEK293T; settings: human, number of replicates 2; how it was run: as §1
U2OS = test: Multiplex assay against U2OS; settings: human, number of replicates 2; how it was run: as §1
[1] = 12 h, 1 µM, compound concentration 1 uM
[2] = 12 h, 10 µM, compound concentration 10 uM
[3] = 24 h, 1 µM, compound concentration 1 uM
[4] = 24 h, 10 µM, compound concentration 10 uM
[5] = 48 h, 1 µM, compound concentration 1 uM
[6] = 48 h, 10 µM, compound concentration 10 uM

`CS(=O)(=O)c1ccc(C(=O)Nc2cccc(COc3ccc(Br)cc3CNCCO)c2)c(Cl)c1.O=CO` was tested, and the “Population Apoptotic (%)” value (Fibroblast; [1]) was 37% and 48%, the “Population Hoechst High Intensity Objects (%)” value (Fibroblast; [1]) was 0% and the “Population Mitotic Cells (%)” value (Fibroblast; [1]) was 62% and 51%. The “Total Cell Count” value (Fibroblast; [1]) was 153 and 242, the “Population Apoptotic (%)” value (Fibroblast; [2]) was 58% and 47% and the “Population Hoechst High Intensity Objects (%)” value (Fibroblast; [2]) was 0%. For the same compound, the “Population Mitotic Cells (%)” value (Fibroblast; [2]) was 41% and 52%, the “Population Pyknosed Nuclei (%)” value (Fibroblast; [2]) was 28% and the “Total Cell Count” value (Fibroblast; [2]) was 238 and 244. For the same compound, the “Population Apoptotic (%)” value (Fibroblast; [3]) was 70% and 59%, the “Population Hoechst High Intensity Objects (%)” value (Fibroblast; [3]) was 0% and the “Population Mitotic Cells (%)” value (Fibroblast; [3]) was 30% and 40%. For the same compound, the “Population Pyknosed Nuclei (%)” value (Fibroblast; [3]) was 20% and 18%, the “Total Cell Count” value (Fibroblast; [3]) was 148 and 236 and the “Population Apoptotic (%)” value (Fibroblast; [4]) was 80% and 67%. The “Population Hoechst High Intensity Objects (%)” value (Fibroblast; [4]) was 2% and 0%, the “Population Mitotic Cells (%)” value (Fibroblast; [4]) was 20% and 32% and the “Population Pyknosed Nuclei (%)” value (Fibroblast; [4]) was 28%. For the same compound, the “Total Cell Count” value (Fibroblast; [4]) was 232 and 267, the “Population Apoptotic (%)” value (Fibroblast; [5]) was 80% and 74% and the “Population Hoechst High Intensity Objects (%)” value (Fibroblast; [5]) was 0%. For the same compound, the “Population Mitotic Cells (%)” value (Fibroblast; [5]) was 19% and 25%, the “Population Pyknosed Nuclei (%)” value (Fibroblast; [5]) was 16% and 15% and the “Total Cell Count” value (Fibroblast; [5]) was 153 and 246. For the same compound, the “Population Apoptotic (%)” value (Fibroblast; [6]) was 85% and 77%, the “Population Hoechst High Intensity Objects (%)” value (Fibroblast; [6]) was 2% and 0% and the “Population Mitotic Cells (%)” value (Fibroblast; [6]) was 22%. For the same compound, the “Total Cell Count” value (Fibroblast; [6]) was 247 and 259, the “Population Apoptotic (%)” value (HEK-293T; [1]) was 64% and 58% and the “Population Healthy Nuclei (%)” value (HEK-293T; [1]) was 78% and 83%. The “Population Mitotic Cells (%)” value (HEK-293T; [1]) was 35% and 41%, the “Total Cell Count” value (HEK-293T; [1]) was 423 and 657 and the “Population Apoptotic (%)” value (HEK-293T; [2]) was 66%. For the same compound, the “Population Healthy Nuclei (%)” value (HEK-293T; [2]) was 81% and 80%, the “Population Mitotic Cells (%)” value (HEK-293T; [2]) was 33% and the “Total Cell Count” value (HEK-293T; [2]) was 566 and 616. The “Population Apoptotic (%)” value (HEK-293T; [3]) was 42% and 53%, the “Population Healthy Nuclei (%)” value (HEK-293T; [3]) was 83% and 80% and the “Population Mitotic Cells (%)” value (HEK-293T; [3]) was 57% and 46%. For the same compound, the “Total Cell Count” value (HEK-293T; [3]) was 974 and 659, the “Population Apoptotic (%)” value (HEK-293T; [4]) was 65% and 72% and the “Population Healthy Nuclei (%)” value (HEK-293T; [4]) was 78% and 75%. The “Population Mitotic Cells (%)” value (HEK-293T; [4]) was 34% and 28%, the “Total Cell Count” value (HEK-293T; [4]) was 498 and 611 and the “Population Apoptotic (%)” value (HEK-293T; [5]) was 36% and 25%. The “Population Healthy Nuclei (%)” value (HEK-293T; [5]) was 82% and 85%, the “Population Mitotic Cells (%)” value (HEK-293T; [5]) was 63% and 75% and the “Total Cell Count” value (HEK-293T; [5]) was 1468 and 2063. For the same compound, the “Population Apoptotic (%)” value (HEK-293T; [6]) was 82%, the “Population Healthy Nuclei (%)” value (HEK-293T; [6]) was 77% and 78% and the “Population Mitotic Cells (%)” value (HEK-293T; [6]) was 36% and 17%. For the same compound, the “Total Cell Count” value (HEK-293T; [6]) was 828 and 933, the “Population Apoptotic (%)” value (U2OS; [1]) was 50% and 66% and the “Population Healthy Nuclei (%)” value (U2OS; [1]) was 74% and 84%. For the same compound, the “Population Mitotic Cells (%)” value (U2OS; [1]) was 50% and 33%, the “Population Apoptotic (%)” value (U2OS; [2]) was 66% and 50% and the “Population Healthy Nuclei (%)” value (U2OS; [2]) was 73%. For the same compound, the “Population Mitotic Cells (%)” value (U2OS; [2]) was 33% and 50%, the “Population Apoptotic (%)” value (U2OS; [3]) was 75% and 87% and the “Population Healthy Nuclei (%)” value (U2OS; [3]) was 79% and 82%. The “Population Mitotic Cells (%)” value (U2OS; [3]) was 25% and 12%, the “Population Pyknosed Nuclei (%)” value (U2OS; [3]) was 15% and the “Population Apoptotic (%)” value (U2OS; [4]) was 66% and 74%. For the same compound, the “Population Healthy Nuclei (%)” value (U2OS; [4]) was 59% and 66%, the “Population Mitotic Cells (%)” value (U2OS; [4]) was 33% and 25% and the “Population Pyknosed Nuclei (%)” value (U2OS; [4]) was 34% and 27%. The “Population Apoptotic (%)” value (U2OS; [5]) was 83%, the “Population Healthy Nuclei (%)” value (U2OS; [5]) was 83% and 88% and the “Population Mitotic Cells (%)” value (U2OS; [5]) was 36% and 16%. For the same compound, the “Population Pyknosed Nuclei (%)” value (U2OS; [5]) was 9%, the “Population Apoptotic (%)” value (U2OS; [6]) was 91% and 85% and the “Population Healthy Nuclei (%)” value (U2OS; [6]) was 46% and 62%. For the same compound, the “Population Mitotic Cells (%)” value (U2OS; [6]) was 8% and the “Population Pyknosed Nuclei (%)” value (U2OS; [6]) was 45% and 27%.
